Experimental data collected from several papers.
Lines come from different studies, so protocols differ.
Target: Casein kinase I isoform gamma-3 (CSNK1G3, Homo sapiens, UniProt Q9Y6M4)

CN(C)CC#Cc1ccc(OCCCc2sc(N3CCc4cccc(C(=O)Nc5nc6ccccc6s5)c4C3)nc2C(=O)O)c(F)c1  remaining binding (cell-free assay; competition with immobilised ligand; 1 µM): 100%
CN(C)c1nccc(-c2cnn3ncccc23)n1  remaining binding (binding; 1 µM): 82%
O=C1NC(c2ccccn2)Sc2ccccc21 (centres unmarked)  remaining binding (cell-free assay; competition with immobilised ligand; 1 µM): 100%
CN(C)c1nccc(-c2cnc3ncccn23)n1  remaining binding (binding; 1 µM): 70%
Nc1ncc2c(n1)-c1c([nH]c3ccc(C#CC4CC4)cc13)CCCC2  remaining binding (binding; competition with immobilised ligand; 1 µM): 93%
Cc1cnc(Nc2ccc(C(=O)N3CCC(N4CCCC4)CC3)cc2)nc1-c1cc2ccccc2s1  remaining binding (binding; competition with immobilised ligand; 1 µM): 100%
c1cncc(-c2cccc(Nc3nccc(NC4CCCCC4)n3)c2)c1  remaining binding (binding; competition with immobilised ligand; 10 µM): 100%
N[C@H]1CCN(c2nccc(-c3cnn4ncccc34)n2)C1  remaining binding (binding; 1 µM): 100%
CNC(=O)[C@@H]1CC[C@@H](n2c(-c3ccc4cnccc4c3)nc3ccc(C(=O)NCc4cccc(C(N)=O)c4)cc32)C1  remaining binding (binding; competition with immobilised ligand; 1 µM): 100%
O=C(O)[C@H]1[C@H](Cn2nnc3ccccc3c2=O)CC[C@@H]1C(=O)c1ccc(OCCC2CCOCC2)cc1  remaining binding (cell-free assay; competition with immobilised ligand; 1 µM): 100%
COc1cnc(Nc2cccc(S(N)(=O)=O)c2)nc1N1CCN(c2ccccc2)C(=O)C1  remaining binding (binding; competition with immobilised ligand; 1 µM): 87%
CCOCCn1cc(C(=O)Nc2ccc(-n3nc(-c4cccnc4)cc3C(F)(F)F)cn2)ccc1=O  remaining binding (cell-free assay; competition with immobilised ligand; 1 µM): 100%
CN(C)c1ncc(F)c(-c2cnn3ncccc23)n1  remaining binding (binding; 1 µM): 100%
O=C(NCCCN1CCOCC1)c1ccc(Nc2ncc(Cl)c(-c3ccc(Cl)s3)n2)cc1  remaining binding (binding; competition with immobilised ligand; 1 µM): 100%
O=C(NCc1ncc(C(F)(F)F)cc1Cl)c1ccc2c(c1)C1(CCS(=O)(=O)CC1)[C@H](C1CC1)N2S(=O)(=O)c1ccc(F)cc1  remaining binding (cell-free assay; competition with immobilised ligand; 1 µM): 100%
C[C@@H]1CCN(c2nccc(-c3cnn4ncccc34)n2)C1  remaining binding (binding; 1 µM): 65%
O=C(Nc1c[nH]nc1C(=O)NC1CCNCC1)c1cc(F)cc(F)c1  remaining binding (binding; competition with immobilised ligand; 1 µM): 98%
Cc1cnn2ncc(-c3ccnc(N(C)C)n3)c2c1  remaining binding (binding; 1 µM): 82%
N#Cc1ccc(Nc2ccc3[nH]c(=O)[nH]c3c2)c(Cl)c1  remaining binding (cell-free assay; competition with immobilised ligand; 1 µM): 99%
O=C(NCCCN1CCOCC1)c1ccc(Nc2nccc(-c3cc4ccccc4s3)n2)cc1  remaining binding (binding; competition with immobilised ligand; 1 µM): 88%
